From the RNAGym collection of RNA variant scans (doi:10.1126/science.aae0568) come the findings set out here.

Variants at the floor of the assay were thinned out.

The chains are these.
B1: tRNA (parent)
chain: GUUCCGUUGGCGUAAUGGUAACGCGUCUCCCUCCUAAGGAGAAGACUGCGGGUUCGAGUCCCGUACGGAACG

The series covers variants of B1. The series can be described thus: yeast fitness relative to wild type (ratio to wild type); higher = fitter; tRNA-Arg(CCU), competitive growth, 37 C, YPD. An outline of the steps:
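A pool of Saccharomyces cerevisiae strains, each with a tRNA-Arg(CCU) gene variant at the native genomic locus, was competed in YPD at 37°C for 24 hours across six parallel replicates. The variants had been chemically synthesised at a 3% per-site mutation rate over 69 sites, and gene amplicons before and after competition were read by 100-nucleotide paired-end sequencing. Darwinian fitness relative to wild type rested on changes in genotype frequencies. Genotypes required ≥ 100 starting reads, and estimates < 0.5 were set to 0.5.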
As for GUUCCGAUGGCGUAAUGGUAACGCGUCUCCCUCCUAAGGAGAAGACUGCGGGUUCGAGUCCCGUAGGGAACG, the yeast fitness was 0.62. Next, GUUCCGAUGACGUAUUGGUAACGCGUCUCCCUCCUAAGGAGAAGAAUGCGGGUUCGAGUCCCGUACGGAACG: no more than 0.5; GUUCCGAUCGCGUAAUCGUAACGCGUCUCCCUCCUAAGGAGAAGACUGUGGGUUCGAGUCCGGUACGGAACG: no more than 0.5.

In the case of GUUCCGAUCGCGUAAUCGUAACGCGUCUCCCUCCUAAGGAGAAGACUGCGGGUUCGAGUCUCGUACGCAACG, the yeast fitness was no more than 0.5. With GUUCCGAUCGCGUAAUCGUAACGCGUCUCCCUCCUAAGGAGAAGACUACGGGUUCGAGUCCAGUACGGAACG the figure was no more than 0.5. Next, GUUCCGAUCGCGUAAUGGUAACGCGUCUCUCUCGUAAGGAGAAGACUGCGGGUUCGAGUCCCGUACGGAACG: no more than 0.5; GUUCCGAUCGCGUAAUCGUAACGCGUCUCCCUCCUAAGGAGAAGACUACGGGUUCGAGUCCCGUACUGAACG: no more than 0.5; GUUCCGAUCGCGUAAUCGUAACGCGUCUCCCUCCUAAGGAGAAGACUACGGGUUCGAGUCCCGUACAGAACG: no more than 0.5. With GUUCCGAUGACGUAAUGGUAACGCGUCUCCCUACUCAGGAGAAGACUGCGGGUUCGAGUCCCGUACGGAACG the figure was no more than 0.5; with GUUCCGAUCGCGUAAUCGUAACGCGUCUCCCUCCUAAGGAGAAGACUACGGGUACGAGUCCCGUACGGAACG, no more than 0.5. For the variant GUUCCGAUGACGUAUUGGUAACGCGUCUCCCUCCUAAGGAGAGGACUGCAGGUUCGAGUCCCGUACGGAACG, the yeast fitness was determined as 0.53. With GUUCCGAUCGCGUAAUCGUAACGCGUCUCCCUCCUAAGGAGAAGACUGCAGGUUCGAGUCCCGUACGGAACG the figure was no more than 0.5; with GUUCCGAUGACGUAAUGGUAACGCGUCUCCCUACUCAGGAGAAGACUGCGGGUUCGAGUCUCGUAUGGAACG, no more than 0.5.

Regarding GUUCCGAUCGCGUAAUCGUAACGCGUCUCCCUCCUAAGGAGAAGAAUGCGGGUUCGAGUCCCGUACGCAACG, the yeast fitness was no more than 0.5. Next, GUUCCGAUGACGUAAUGGUAACGCGUCUCCGUCCUAAGGAGAAGACUGCGGGUUCGAGUCCCGUACGGAACG: no more than 0.5. In the case of GUUCCGAUGACGUAUUGGUAACGCGUCUCCCUCCUAAGGAGAAGACUGCGGGUUCAAGUCCCGUACGGUACG, the yeast fitness is no more than 0.5. Turning to GUUCCGAUGGCGUAAUGGUAACGCGUCUCCCUCCUAAGGAGAAGACUGCGGGUUCGAGUCCUGUACGGAACG, the yeast fitness stood at 0.888.

Take GUUCCGAUCGCGUAAUGGUAACGCGUCUCUCUCGUAGGGAGAAGACUGCGGGUUCGAGUCCCGUACGCAACG: the yeast fitness is no more than 0.5.

In the case of GUUCCGAUGACGUAAUGGUAACGCGUAUCGCUCCUAAGGACAAGACUGCGGGUUCGAGUCCCGUACGGAACG, the yeast fitness was no more than 0.5. With GUUCCGAUAGCGGAAUGGUAACGCGUCUCCCUCCUAAGGAGAAGACUGCGGGUUCAAGUCCCGUACGGAACG the figure was no more than 0.5. With GUUCCGAUCGCGUAAUCGUAACGCGUCUCCCUCCUAAGGAGAUGACUACGGGUUCGAGUCCCGUACGGAACG the figure was no more than 0.5; with GUUCCGAUGACGUAAUGGUAACGCGUCUCCCUACUCAGGAGAAGACUGCGGGUUCGAGUCCCGUACGGCACG, no more than 0.5.

As to GUUCCGAUGACGUAAUGGUCACGCGUCUACCUCCUAAGGAGAAGACUGCGGGUUCGAGUCCCGCACGGAACG, the yeast fitness is no more than 0.5. Next, GUUCCGAUGACGUAAUGGUAACGCGUCUCACUCCUAAGGAGACGACUGCGGGUUCGAGUCCCGUACGGAACG: no more than 0.5; GUUCCGAUGACGUAAUGGUCACGCGUCUACCUCCUAAGGAGAAGACUGCGGGUUCGAGUCUCGUAUGGAACG: no more than 0.5. With GUUCCGAUGACGUAAUGGUAACGCGUCUCCCUACUCAGGAGAAGACUGCUGGUUCGAGUCCCGUACGGAACG the figure was no more than 0.5.

Regarding GUUCCGAUGACGUAAUGGUAACGCGUCUCCCUACUCAGGAGAAGACUGCGGGUUCGAGUCCCGUACCGAACG, the yeast fitness was no more than 0.5.

Regarding GUUCCGAUCGCGUAAUCGUAACGCGUCUCCCUCCUAAGGUGAAGACUGCGGGUUCGAGUCCCGUCCGGAACG, the yeast fitness is no more than 0.5. With GUUCCGAUAGCGAAAUGGUAACGCGUCUCCCUCCUAAGGAGAAGACUGCGGGUUCGAGUCCCGUACGGAUCG the figure was no more than 0.5; with GUUCCGAUCGCGUAAUCGUAACGCGUCUCCCUCCUAAGGAGAAGACUACGGGUUCGAGUUCCGUACGGAACG, no more than 0.5; with GUUCCGAUGACGUAAUGGUCACGCGUCUACCUCCUAAGGAGAAGACUGCGGGUAUGAGUCCCGUACGGAACG, no more than 0.5.

GUUCCGAUCGCGUAAUCGUAACGCGUCUCCCUCCUAAGGAGAAGACUACGGGUUCGAGUCCCGUAUGGAACG: the yeast fitness was no more than 0.5. Next, GUUCCGAUGACGUAAUGGUAACGCGUCUCCCUCCUAAGGGGAAGACUGCGGGUUCGAGUUCCGUACGGAACG: no more than 0.5; GUUCCGAUCACGUAAUGGUAACGCGUCUCUCUCGUAAGGAGAAGACUGCGGGUUCGAGUCCCGUACGCAACG: no more than 0.5. Next, GUUCCGAUGACGUAAUGGUAACGCGUCUCCCUACUCAGGAGAAGACUGCGGGUUCGAGUCCCGUACGGAUCG: no more than 0.5; GUUCCGAUGACGUAAUGGUCACGCGUCUACCUCCUAAGGAGAAGACUGCGGGUUCGAGUCCCAUACGGACCG: no more than 0.5.

Turning to GUUCCGAUCGCGUAAUCGUAACGCGUCUCCCUCCUAAGGAGAAGACUACGGGUUCGAGUCCCGUACGGAACG, the yeast fitness was 0.525. For GUUCCGAUAGCGAAAUGGUAACGCGUCUCCCUCCUAAGGAGAAGACUGCGGGUUCAAGUCCCGUACGGAACG, the yeast fitness amounted to 0.535.
